Reference: ChEMBL document CHEMBL1138429, “Novel carbazole derivatives as NPY Y1 antagonists” (Bioorg Med Chem Lett, 2007)
pIC50: −log10 of the molar value.

Key:
[1] = target: T1, Neuropeptide Y receptor type 1 (Homo sapiens, UniProt P25929); assay: Displacement of [125]peptide YY from human recombinant Y1 receptor expressed in CHO cells; assay type: cell-based
T1 sequence (P25929 whole entry): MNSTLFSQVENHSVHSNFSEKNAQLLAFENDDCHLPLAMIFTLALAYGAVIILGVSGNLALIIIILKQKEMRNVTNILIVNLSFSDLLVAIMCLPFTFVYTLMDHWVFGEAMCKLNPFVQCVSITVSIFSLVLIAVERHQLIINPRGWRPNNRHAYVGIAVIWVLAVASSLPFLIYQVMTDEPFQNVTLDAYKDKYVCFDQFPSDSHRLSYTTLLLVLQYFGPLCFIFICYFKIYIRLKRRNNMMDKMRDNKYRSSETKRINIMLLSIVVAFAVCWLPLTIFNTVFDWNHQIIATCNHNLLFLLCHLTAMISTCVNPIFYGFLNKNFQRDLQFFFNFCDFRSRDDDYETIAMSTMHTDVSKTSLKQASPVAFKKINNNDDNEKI

[2] = Ratio of drug level in […] plasma in Sprague-Dawley rat at 1 mg/kg, iv after 5 mins; assay type: ADME, organism-based; parameters: dose 1 mg/kg, route intravenous
Procedure, shortened: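 Brain penetration was assessed in male Sprague–Dawley rats dosed iv at 1 mg/kg in DMSO/PEG400/H2O 5:50:45 solution. The partition ratio was measured 5 min after dosing.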

[3] = Oral bioavailability in Sprague-Dawley rat at 5 mg/kg, po; assay type: ADME, organism-based; conditions: in vivo
Procedure, shortened: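 Male Sprague–Dawley rats received 5 mg/kg orally as a methocel suspension. F was calculated from the normalised AUC against the iv (1 mg/kg) dose.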

[4] = Ratio of drug level in […] plasma in Sprague-Dawley rat at 1 mg/kg, iv after 5 mins; conditions: in vivo
[5] = Plasma clearance in Sprague-Dawley rat at 1 mg/kg, iv; assay type: ADME, organism-based; parameters: dose 1 mg/kg, route intravenous
Procedure, shortened: (§1)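 Male Sprague–Dawley rats given 1 mg/kg iv as a solution in DMSO/PEG400/H2O 5:50:45. Clearance, half-life, volume of distribution and AUC were derived from the post-dose profile.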

[6] = Half life in Sprague-Dawley rat at 1 mg/kg, iv; assay type: ADME, organism-based; parameters: dose 1 mg/kg, route intravenous; conditions: in vivo; procedure, shortened: as §1

Structure (SMILES) | pIC50 [1] | also measured
O=C(c1cc(Oc2ccc(Cl)cc2)c2c(c1)c1ccccc1n2C[C@@H]1CCNC[C@@H]1F)N1CCn2ccnc2C1 | 5.72 | 
CN1CCN(C(=O)c2cc(Oc3ccc(Cl)cc3)c3c(c2)c2ccccc2n3CC2CCN(CC(=O)N(C)C)CC2)CC1 | 7.85 | 
CN1CCN(C(=O)c2cc(Oc3ccc(Cl)cc3)c3c(c2)c2ccccc2n3C[C@@H]2CCNC[C@@H]2F)CC1 | 7.29 | 
CN1CCN(C(=O)c2cc(Oc3ccc(Cl)cc3)c3c(c2)c2ccccc2n3CC2CCNCC2)CC1 | 7.80 | bioavailability [3]: 0%; Ratio [4]: 0.12
CN1CCN(C(=O)c2cc(Oc3ccc(Cl)cc3)c3c(c2)c2ccccc2n3C[C@@H]2CCN(C3CC3)C[C@@H]2F)CC1 | 6.73 | 
O=C(c1cc(Oc2ccc(Cl)cc2)c2c(c1)c1ccccc1n2C[C@@H]1CCNC[C@@H]1F)N1CCN(CCO)CC1 | 6.08 | 
CN1CCN(C(=O)c2cc(Oc3ccc(Cl)cc3)c3c(c2)c2ccccc2n3C[C@@H]2CCN(C)C[C@@H]2F)CC1 | 7.55 | bioavailability [3]: 19%; blood plasma ratio at 5 min [2]: 4.2; clearance [5]: 15 mL/min/kg; half-life [6]: 11 h
O=C(c1cc(Oc2ccc(Cl)cc2)c2c(c1)c1ccccc1n2C[C@@H]1CCNC[C@@H]1F)N1CCc2nc[nH]c2C1 | 5.54 | 
CN(C)CCN(C)C(=O)c1cc(Oc2ccc(Cl)cc2)c2c(c1)c1ccccc1n2C[C@@H]1CCNC[C@H]1F | 6.72 | 
CN(C)CCNC(=O)c1cc(Oc2ccc(Cl)cc2)c2c(c1)c1ccccc1n2C[C@@H]1CCNC[C@H]1F | 7.30 | 
O=C(c1cc(Oc2ccc(Cl)cc2)c2c(c1)c1ccccc1n2C[C@@H]1CCNC[C@@H]1F)N1CCC(O)CC1 | 5.11 | 
O=C(c1cc(Oc2ccc(Cl)cc2)c2c(c1)c1ccccc1n2C[C@@H]1CCNC[C@H]1F)N1CCN(C2CC2)CC1 | 6.06 | 
CCN1CCCC1CNC(=O)c1cc(Oc2ccc(Cl)cc2)c2c(c1)c1ccccc1n2C[C@@H]1CCNC[C@H]1F (stereo partly specified) | 6.58 | 

Continued by rising pIC50 [1], values first:

pIC50 [1] | Structure (SMILES) | also measured
4.92 | CN(C)C(=O)c1cc(Oc2ccc(Cl)cc2)c2c(c1)c1ccccc1n2C[C@@H]1CCNC[C@H]1F | 
5.01 | O=C(c1cc(Oc2ccc(Cl)cc2)c2c(c1)c1ccccc1n2C[C@@H]1CCNC[C@@H]1F)N1CCN(CC(F)(F)F)CC1 | 
5.73 | CN1CCCC1CCNC(=O)c1cc(Oc2ccc(Cl)cc2)c2c(c1)c1ccccc1n2C[C@@H]1CCNC[C@H]1F (stereo partly specified) | 
6.33 | CN(C)C1CCN(C(=O)c2cc(Oc3ccc(Cl)cc3)c3c(c2)c2ccccc2n3C[C@@H]2CCNC[C@H]2F)C1 (stereo partly specified) | 
6.97 | CN1CCN(C(=O)c2cc(Oc3ccc(Cl)cc3)c3c(c2)c2ccccc2n3CC2CCCNC2)CC1 (stereo unspecified) | 
7.02 | CN1CCN(C(=O)c2cc(Oc3ccc(Cl)cc3)c3c(c2)c2ccccc2n3C[C@@H]2CCN(C)C[C@H]2F)CC1 | blood plasma ratio at 5 min [2]: 8.2
7.28 | CN1CCN(C(=O)c2cc(Oc3ccc(Cl)cc3)c3c(c2)c2ccccc2n3C[C@@H]2CCNC[C@H]2F)CC1 | 
7.30 | CN1CCN(C(=O)c2cc(Oc3ccc(Cl)cc3)c3c(c2)c2ccccc2n3CCCN2CCCCC2)CC1 | 
7.37 | CN1CCN(C(=O)c2cc(Oc3ccc(Cl)cc3)c3c(c2)c2ccccc2n3CC2=C(F)CNCC2)CC1 | 
7.96 | CN1CCC(Cn2c3ccccc3c3cc(C(=O)N4CCN(C)CC4)cc(Oc4ccc(Cl)cc4)c32)CC1 | blood plasma ratio at 5 min [2]: 0.8
